In the RNAGym collection of RNA variant scans (doi:10.1126/science.aae0568):
Variants at the floor of the assay were thinned out.

B1: tRNA (parent)
chain: GUUCCGUUGGCGUAAUGGUAACGCGUCUCCCUCCUAAGGAGAAGACUGCGGGUUCGAGUCCCGUACGGAACG

Variants of: B1
Assay: yeast fitness relative to wild type (ratio to wild type); higher = fitter; tRNA-Arg(CCU), competitive growth, 37 C, YPD
In short: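 Gene amplicons from the start population and from each of six end populations were read by 100-nucleotide paired-end sequencing. Those end populations came from pooled Saccharomyces cerevisiae strains carrying tRNA-Arg(CCU) gene variants at the native locus, competed in YPD at 37°C for 24 hours. Fitness relative to wild type was worked out from changes in genotype frequencies. Genotypes needed ≥ 100 starting reads, and estimates < 0.5 were set to 0.5.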

| Variant | yeast fitness |
| --- | --- |
| U26C C34G A70C | ≤ 0.5 |
| U26C C34U G44C U47G | ≤ 0.5 |
| U26C C46A C61U | ≤ 0.5 |
| U26C C46A C61U G67A | ≤ 0.5 |
| U26C C46A U47G G50A A69U | ≤ 0.5 |
| U26C C46G C62G G67U | ≤ 0.5 |
| U26C C46G C62G U64C G67U | ≤ 0.5 |
| U26C C46G G63A | ≤ 0.5 |
| U26C C49A | 0.598 |
| U26C C49U | 0.833 |
| U26C C55A | 0.65 |
| U26C C55G | 0.59 |
| U26C C61A C66U | 0.525 |
| U26C C61U U64A | 0.526 |
| U26C C62U | 0.823 |
| U26C C62U G67A | 0.542 |
| U26C C66G | 0.674 |
| U26C C66G A69C | ≤ 0.5 |
| U26C C66G G68C | ≤ 0.5 |
| U26C C66U | 0.823 |
| U26C G38A A43C A65C | ≤ 0.5 |
| U26C G39A | 0.698 |
| U26C G39A U59C | 0.604 |
| U26C G39C C55A C60G | ≤ 0.5 |

| Variant | yeast fitness |
| --- | --- |
| U26C G41A U47C C61G C62U | ≤ 0.5 |
| U26C G41C C46A | 0.627 |
| U26C G44A | 0.945 |
| U26C G44A A70U | 0.657 |
| U26C G44A G68U | 0.533 |
| U26C G44C | 0.77 |
| U26C G48A | 1.05 |
| U26C G48A A57G C61G | 0.501 |
| U26C G48A C55U | 0.561 |
| U26C G50A U59A G67C | ≤ 0.5 |
| U26C G50C | 0.732 |
| U26C G50U | 0.733 |
| U26C G51C | 0.663 |
| U26C G52A | 0.748 |
| U26C G52A A70C | ≤ 0.5 |
| U26C G56A | 0.895 |
| U26C G56C A57C | ≤ 0.5 |
| U26C G58C A69C | 0.697 |
| U26C G63C | 0.76 |
| U26C G67A | 0.762 |
| U26C G67C | 0.833 |
| U26C U28A C29G A69U | ≤ 0.5 |
| U26C U28C A36C | ≤ 0.5 |
| U26C U28C A70G | 0.73 |

| Variant | yeast fitness |
| --- | --- |
| U26C U28C C34G U59A A65U | ≤ 0.5 |
| U26C U28G C34U G38A | ≤ 0.5 |
| U26C U32A C34U G38C | 0.525 |
| U26C U32A C34U G38C G51A A57C | 0.653 |
| U26C U32A C34U G38C G51A A57C A65C | ≤ 0.5 |
| U26C U32A C34U G38C G51A A57C C66U | 0.66 |
| U26C U32C A37G C49G | ≤ 0.5 |
| U26C U32C C66U | 0.676 |
| U26C U32C U47C G50A C61U U64A | ≤ 0.5 |
| U26C U35A U47A U54A | ≤ 0.5 |
| U26C U35C C49U A57U | 0.656 |
| U26C U35C G50C G52A | ≤ 0.5 |
| U26C U47C | 0.952 |
| U26C U47G G50C C66A | 0.685 |
| U26C U53A | 0.706 |
| U26C U53C G58A | 0.686 |
| U26C U59G | 0.862 |
| U26G | 0.971 |
| U26G A36C C66A | ≤ 0.5 |
| U26G A36G A70G | 0.652 |
| U26G A36G G68A A69G | 0.626 |
| U26G A36U U47G | 0.626 |
| U26G A36U U47G C62U G68C | ≤ 0.5 |
| U26G A37C A42G G44C A45G | ≤ 0.5 |

| Variant | yeast fitness |
| --- | --- |
| U26G A37C A42G G44C A45G C49U A65U | ≤ 0.5 |
| U26G A40G U59G C62A | ≤ 0.5 |
| U26G A42C | 1.03 |
| U26G A42C C61U | 0.684 |
| U26G A43G | 0.895 |
| U26G A45G C46U G50A U53G C66U A69U | ≤ 0.5 |
| U26G A45G C46U U53G C66U A69U | 0.582 |
| U26G A45U | 0.789 |
| U26G A45U G50A C55A | ≤ 0.5 |
| U26G A65G | 0.971 |
| U26G A69U | 0.919 |
| U26G A70C | 0.924 |
| U26G C27G C33U G39C C49U | ≤ 0.5 |
| U26G C27G U32A A40U | ≤ 0.5 |
| U26G C27G U47A C62U | ≤ 0.5 |
| U26G C27U A69U | 0.696 |
| U26G C27U A70U | ≤ 0.5 |
| U26G C27U G50C | ≤ 0.5 |
| U26G C29A C30G C31G U59A | 0.533 |
| U26G C29G C62U A70G | 0.61 |
| U26G C30A G68C | 0.531 |
| U26G C30U G52A | 0.519 |
| U26G C31A | 0.804 |
| U26G C31G A36U G41A A45C | ≤ 0.5 |

| Variant | yeast fitness |
| --- | --- |
| U26G C31G U32A | 0.691 |
| U26G C31U | 1.02 |
| U26G C31U C62U | 0.695 |
| U26G C31U U54A | 0.569 |
| U26G C33A A42U C55G | 0.556 |
| U26G C33G C34G A40U G68A | ≤ 0.5 |
| U26G C34U A40G G51A | ≤ 0.5 |
| U26G C34U C49A G51A A69U | ≤ 0.5 |
| U26G C34U G44C G56A | ≤ 0.5 |
| U26G C46G A65C | 0.563 |
| U26G C46G C55G | ≤ 0.5 |
| U26G C46U | 1.01 |
| U26G C55G A65C A70U | ≤ 0.5 |
| U26G C60A | 0.593 |
| U26G C61U | 0.864 |
| U26G C61U G63C A65G | 0.799 |
| U26G C66G | 0.677 |
| U26G G39A C46G G68A | 0.522 |
| U26G G39C G58A C66U | ≤ 0.5 |
| U26G G41A | 0.794 |
| U26G G44A | 0.87 |
| U26G G44A A69U | 0.673 |
| U26G G44C G58A G68C | 0.529 |
| U26G G48A C61U A70U | 0.68 |

| Variant | yeast fitness |
| --- | --- |
| U26G G56A G67A | 0.529 |
| U26G G56A G68U A69U | ≤ 0.5 |
| U26G G58A | 0.881 |
| U26G G58C | 0.696 |
| U26G G67A | 0.81 |
| U26G G67C G68A | ≤ 0.5 |
| U26G U28A | 0.62 |
| U26G U28A U53A | ≤ 0.5 |
| U26G U32A G51A | ≤ 0.5 |
| U26G U32A G63A | ≤ 0.5 |
| U26G U32C | 0.821 |
| U26G U35A | 0.589 |
| U26G U35A A69G A70G | 0.732 |
| U26G U35A G41A C46U G68A | ≤ 0.5 |
| U26G U35C | 0.657 |
| U26G U59A | 0.663 |
| U26G U59G | 0.704 |
| C27A A36C A40G C62A | ≤ 0.5 |
| C27A A36C A42U U64G | ≤ 0.5 |
| C27A A36G A42G C66U | ≤ 0.5 |
| C27A A36G A70U | 0.561 |
| C27A A36G C46A G50A G51C | ≤ 0.5 |
| C27A A36U | 0.802 |
| C27A A36U A37U | 0.638 |

| Variant | yeast fitness |
| --- | --- |
| C27A A36U A37U A65G | ≤ 0.5 |
| C27A A36U A37U A65U A70G | ≤ 0.5 |
| C27A A37C | 0.597 |
| C27A A37C A43G C55G | ≤ 0.5 |
| C27A A37G | 0.737 |
| C27A A37U C60U G63A | 0.707 |
| C27A A40C | 0.775 |
| C27A A40C A43G | ≤ 0.5 |
| C27A A40C A45U A57U A70U | 0.588 |
| C27A A40C C46A | 0.597 |
| C27A A40G | 0.843 |
| C27A A40G A42U C61G | ≤ 0.5 |
| C27A A40G C46G C62G | 0.687 |
| C27A A42C | 0.751 |
| C27A A42C A57G | ≤ 0.5 |
| C27A A42C C60U | ≤ 0.5 |
| C27A A42C G67C A69C | ≤ 0.5 |
| C27A A42G | 0.791 |
| C27A A42G U54C | ≤ 0.5 |
| C27A A42U G67C | 0.613 |
| C27A A42U G67C A69C | 0.726 |
| C27A A43C | 0.939 |
| C27A A43C C60A | ≤ 0.5 |
